Source: PubChem
Most compounds without a hit are left out; they make up all but 5.2% or so of the library.
M1 ag = activates the M1 muscarinic receptor | B-score at 10 µM | CHO-M1 cells, Fluo-4 calcium fluorescence, agonist mode; hits give high values | AID 626 | hit rate 3% among 64,000;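 active = fluorescence rise, raw or as B-score row- and column-corrected plate score, outside the 99.7% band of its plate's samples, either direction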
Ecoli WT expand = E. coli BW25113 growth inhibition, expanded screen | OD600 absorbance | growth inhibition, % at 100 µM | hit rate 0.15% among 98,000;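 active = growth inhibition above about 50% at one test dose, limit read from the data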;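 note: growth measured after 20 h incubation at 37 °C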
WNV NS2B-NS3 inh = WNV NS2B-NS3 proteinase inhibition. P06935. WNV NS2B-NS3 protease, fluorogenic substrate Ex360/Em465; hits give low values. z-score (no concentration beside the values). hit rate 0.18% among 65,000; in the data active = z-score below about -3
Target sequence (P06935 1371-1501 limits assumed): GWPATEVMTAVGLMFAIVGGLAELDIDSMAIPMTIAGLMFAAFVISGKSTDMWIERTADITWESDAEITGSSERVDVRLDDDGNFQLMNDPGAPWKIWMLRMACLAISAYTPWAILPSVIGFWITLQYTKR
Target sequence (P06935 1502-1679 limits assumed): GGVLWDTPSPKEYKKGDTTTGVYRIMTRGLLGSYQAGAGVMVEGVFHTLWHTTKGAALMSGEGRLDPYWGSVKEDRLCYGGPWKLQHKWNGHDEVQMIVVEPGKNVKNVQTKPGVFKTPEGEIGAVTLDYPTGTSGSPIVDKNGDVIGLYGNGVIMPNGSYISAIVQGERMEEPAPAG
M1 antagonist = antagonists of rat M1 muscarinic receptor; P08482; CHO-M1 cells, Fluo-4 calcium, ACh EC80 antagonist mode; hits give low values; B-score at 10 µM; hit rate 3.4% among 64,000;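 active = calcium fluorescence response, raw or row-and-column corrected B-score, differing from the plate sample mean either way at a set confidence level, mostly lower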
AP ELISA ortho = orthogonal test for alternative complement pathway inhibitors | Human serum alternative complement pathway, LPS-coated ELISA, C3 deposition; tested in compound mixtures | inhibition, % at 5 µM | hit rate 0.08% among 62,000 | AID 1235;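 active = inhibition above 30% in each of the two pooled mixtures holding the compound, so the lower value exceeds 30%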
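Assay system: human serum alternative complement pathway, C3 deposition on LPS-coated wells; Dosing: 5 µM per compound in ten-compound mixtures; Detection: Anti-C3 ELISA, OD 450 nm; Buffer or medium: Mg2+-EGTA GVB++ buffer containing human serum at 1:15 dilution; Timing: 1 h at 37 °C; Replication: two different pools per compound.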
tolC growth inh = E. coli tolC mutant growth inhibition. E. coli BW25113 tolC mutant growth, OD615. growth inhibition, % at 10 µM (by protocol). hit rate 2.2% among 65,000;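 active = growth inhibition at or above a cutoff equal to the mean over every tested compound plus 3 SD, cut at about 60% in these data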;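 note: growth measured after 20 h incubation at 37 °C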
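Test system: tolC-deleted E. coli BW25113 | Medium: LB with kanamycin 50 µg/mL | Compound dosing: Single concentration, 10 µM final per compound | Schedule: 37 °C, 20 h exposure | Measured by: OD at 615 nm | Evaluation: Percent growth inhibition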
Large screens that a line does not name were inactive.

CCCCCCn1cc(C(=O)O)c(=O)c2ccccc21	none (no result: AP ELISA ortho)
CSCC[C@H](NC(=O)OC(C)(C)C)c1nnc(SCC(=O)Nc2c(C)cccc2C)o1	M1 antagonist 2.04
N#CCSc1nc2c(c(C3CC=CCC3)c1C#N)CCC2 (stereo not given)	tolC growth inh 67
COC(=O)c1sccc1NC(=O)c1csc(C)c1	tolC growth inh 98
Cc1ccc(S(=O)(=O)Nc2nc3ccccc3s2)cc1	none (no result: M1 ag, WNV NS2B-NS3 inh, M1 antagonist, AP ELISA ortho, tolC growth inh)
CCN1CCN(Cc2ccc3c(c2)Cc2ccccc2-3)CC1	M1 antagonist -3.55 (no result: Ecoli WT expand)
C=CCn1c(SCC(=O)Nc2ccccc2)nc2scc(-c3cccs3)c2c1=O	none (no result: M1 ag, WNV NS2B-NS3 inh, M1 antagonist, AP ELISA ortho, tolC growth inh)
Cc1cc(C(=O)CSc2nnc(-c3cccs3)n2Cc2ccccc2)c(C)n1C	none
Nc1nnnn1CC(=O)OCc1cccc(Br)c1	none (no result: AP ELISA ortho)
COc1cc(NC(=O)Cc2cccs2)cc(OC)c1	none
CCOC(=O)C1CCCN(C(=O)C2c3ccccc3Oc3ccccc32)C1 (stereo not given)	M1 antagonist 0.68
O=C(CCc1ccccc1)Nc1nc2n(n1)C(c1ccc(Cl)cc1)CC(=O)N2 (stereo not given)	WNV NS2B-NS3 inh -3.4 (no result: tolC growth inh)
N#C/C(=C\c1ccc[nH]1)Sc1nc2ccccc2s1	tolC growth inh 100.0
COC(=O)c1sccc1NC(=O)c1ccc(OC)cc1	none
CCOC(=O)c1ccc(NC(=S)Nc2ccccn2)cc1	none (no result: M1 ag, WNV NS2B-NS3 inh, M1 antagonist, AP ELISA ortho, tolC growth inh)
Clc1ccc(OCc2nc(-c3ccccn3)n[nH]2)cc1	tolC growth inh 85
CCOC(=O)c1ccc(NC(=O)NC2CCN(CC(=O)NCc3ccc4c(c3)OCO4)CC2)cc1	none
CCOC(=O)c1cnn(-c2nc(C)nc3sc4c(c23)CCC4)c1N	none (no result: Ecoli WT expand)
CCNC(=O)Cc1ccc(NS(=O)(=O)c2ccc(F)cc2)cc1	none
CCOC(=O)c1ccc(NS(=O)(=O)c2ccc(SC)cc2)cc1	tolC growth inh 70.0
C=CCc1cccc2cc(C(=O)N(CC)CC)c(=O)oc12	none
CN(C)C(=O)CSc1nnc([C@H](Cc2c[nH]c3ccccc23)NC(=O)OC(C)(C)C)o1	none (no result: Ecoli WT expand)
N=c1n(Cc2ccccc2)c2ccccc2n1CC(O)COc1ccccc1 (stereo not given)	tolC growth inh 63
Cc1ccccc1Cn1nc(C)c(NC(=O)c2noc3c2CCc2ccccc2-3)c1C	tolC growth inh 68
N#C/C(=C/c1ccc(N2CCOCC2)c([N+](=O)[O-])c1)C(N)=O	none (no result: M1 ag, WNV NS2B-NS3 inh, M1 antagonist, AP ELISA ortho, tolC growth inh)
COc1cc2c(=O)n(Cc3ccco3)c(=O)n(CC(=O)c3ccc(Br)cc3)c2cc1OC	none
Cc1ccc(C2C3CN(C(C)C)CC=C3C(C#N)=C(N)C2(C#N)C#N)cc1 (stereo not given)	M1 ag 55, M1 antagonist 2.2
CCn1c(SCC(=O)N2CCC(C(N)=O)(N3CCCCC3)CC2)nnc1-c1ccccc1	none (no result: Ecoli WT expand, AP ELISA ortho)
CCOCCCNC(=O)c1cc2c(-c3ccc(Cl)cc3)nn(C)c2s1	none
O=C(CCn1c(=O)c2ccccc2n(CC(=O)NC2CCCC2)c1=O)NCc1ccco1	none (no result: M1 ag, WNV NS2B-NS3 inh, M1 antagonist, AP ELISA ortho, tolC growth inh)
CCOC(=O)C1CCCN(c2ncnc3c2cnn3-c2ccc(Cl)cc2)C1 (stereo not given)	tolC growth inh 73.1
Oc1ccc(Cl)cc1Cc1cc(Cl)ccc1O	tolC growth inh 100 (no result: M1 ag, Ecoli WT expand, M1 antagonist, AP ELISA ortho)
O=C(c1ccco1)N1CCN(c2ncnc3c2[nH]c2ccc(Br)cc23)CC1	tolC growth inh 65.5
COC(=O)c1ccccc1NC(=O)c1ccc2c(c1)OCCO2	tolC growth inh 89.4
CCN(CC)c1ccc2cc(C(=O)Nc3cccnc3N3CCOCC3)c(=O)oc2c1	M1 ag 7.72 (no result: Ecoli WT expand)
CC(C)(C)c1ccc(C(=O)CCCSC2=C(C#N)C(c3ccco3)C3=C(CCCC3=O)N2)cc1 (stereo not given)	tolC growth inh 80
Cc1ccc(S(=O)(=O)Cn2nnnc2CN2CCCC3(CCCCC3)C2)cc1	tolC growth inh 76
CC(=O)C1=C(C)NC(SCc2cccc([N+](=O)[O-])c2)=C(C#N)C1c1ccco1 (stereo not given)	none (no result: M1 ag, WNV NS2B-NS3 inh, M1 antagonist, AP ELISA ortho, tolC growth inh)
CCN(Cc1ccccc1)C(=O)c1ccccc1C	WNV NS2B-NS3 inh -3.46
O=C(CNC1CCCCCC1)Nc1ccccc1N1CCCCC1	none (no result: M1 ag, WNV NS2B-NS3 inh, M1 antagonist, AP ELISA ortho, tolC growth inh)
O=C(CN1C(=O)NC2(CCCCCCC2)C1=O)N1CCOCC1	AP ELISA ortho 39
O=C(CN1C(=O)COc2ccccc21)N(Cc1cccnc1)Cc1ccccc1F	none
COc1cc(OC)c(C2CC(=O)N3CN(C)CSC3=C2C#N)cc1OC (stereo not given)	M1 antagonist 0.66
Cc1ccc(Nc2cc(C)nn2-c2nc(C)cc(=O)[nH]2)cc1	Ecoli WT expand 77, tolC growth inh 100
CCC(c1nnnn1Cc1ccco1)N(Cc1cc2cc(C)cc(C)c2[nH]c1=O)CC1CCCO1 (stereo not given)	none
CCCCn1cnc2c([nH]c3ccccc32)c1=O	none (no result: M1 ag, WNV NS2B-NS3 inh, M1 antagonist, AP ELISA ortho, tolC growth inh)
COc1ccc(N(CC(=O)NC2CCCC2)C(=O)Cn2nnc(-c3ccc(F)cc3)n2)cc1OC	none
CC1(C)Oc2ccc3ccc(=O)oc3c2/C(=C/NCCN/C=C2\C(=O)C(C)(C)Oc3ccc4ccc(=O)oc4c32)C1=O	none (no result: M1 ag, WNV NS2B-NS3 inh, M1 antagonist, AP ELISA ortho, tolC growth inh)
CCN(CC)c1ccc(-c2nnc(SCC(=O)Nc3ccccc3C#N)n2-c2ccccc2)cc1	none (no result: M1 ag, WNV NS2B-NS3 inh, M1 antagonist, AP ELISA ortho, tolC growth inh)
CCOC(=O)c1cnn(-c2nc3sc4c(c3c(=O)[nH]2)CCCC4)c1N	tolC growth inh 93.5 (no result: Ecoli WT expand)
CCc1cc2c(=O)n(Cc3ccco3)c(SCc3c(C)noc3C)nc2s1	tolC growth inh 64.7
Cc1nn(Cc2ccc(Cl)cc2)c(C)c1NC(=O)c1noc2c1CCCCC2	tolC growth inh 84
CCCc1cc(C(=O)Nc2cccc(Cl)c2)no1	tolC growth inh 98
CC(C)c1ccc(Nc2nc(NCc3ccco3)nc(N3CCOCC3)n2)cc1	tolC growth inh 66
Cc1ccc(C(CC(=O)N2CCOCC2)c2ccco2)cc1 (stereo not given)	none
O=C(CC1(O)C(=O)N(C/C=C/c2ccccc2)c2ccccc21)c1ccccn1 (stereo not given)	M1 antagonist 1.94
CC1CCCc2sc3nc(NCc4ccco4)n4ncnc4c3c21 (stereo not given)	tolC growth inh 81.2
Cc1nnc(NC(=O)c2ccc3ccccc3c2)o1	Ecoli WT expand 50.0
CCC1Oc2ccc(C)cc2N(CC(=O)N(Cc2cccnc2)Cc2ccc(C)o2)C1=O (stereo not given)	M1 ag 4.43
CC(=O)N(Cc1ccco1)C1(C(=O)NC2CCCCC2)CCCCC1	M1 antagonist 2.1
CCN(CC)CCNC(=O)c1ccc2c(=O)n(CCc3ccccc3)c(=O)[nH]c2c1	none
COc1nc(-c2ccccc2)c2c(c1C#N)CC(C)(C)OC2	none (no result: M1 ag, WNV NS2B-NS3 inh, M1 antagonist, AP ELISA ortho, tolC growth inh)
O=C(CNCCC1=CCCCC1)Nc1ccccc1N1CCCCC1	tolC growth inh 100
Brc1cc(Br)c2ncnc(N3CCCCC3)c2c1	tolC growth inh 100.0
CCOc1ccc(-c2cnc3n2CCC3)cc1	none (no result: M1 ag, WNV NS2B-NS3 inh, M1 antagonist, AP ELISA ortho, tolC growth inh)
CCN1CCCC1CNC(=O)c1cc2c(C)nc3ccccc3c2o1 (stereo not given)	none
Cc1ccccc1Cn1nc(C)c(NC(=O)c2noc3c2CC(C(C)(C)C)CC3)c1C (stereo not given)	tolC growth inh 74
